Reference: ChEMBL document CHEMBL1158182, “Antifungal activity of chalcones: a mechanistic study using various yeast strains” (Eur J Med Chem, 2008)

Experiments:
Type in all cases: functional
Saccharomyces cerevisiae [1] = experiment: Antifungal activity against haploid Saccharomyces cerevisiae 1S by agar dilution method
How it was run: (§1)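 S. cerevisiae and K. lactis strains were tested by agar dilution on rich YPD agar at 30 °C. Compound stocks in 96% EtOH were added to the medium to give […]. Cells were suspended in water, serially diluted to 10^9–10^3 cells/ml, and plated with a metal replicator. MIC was read from growth.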

Saccharomyces cerevisiae [2] = experiment: Antifungal activity against haploid Saccharomyces cerevisiae 1169 by agar dilution method; how it was run: as §1
Saccharomyces cerevisiae [3] = experiment: Antifungal activity against haploid Saccharomyces cerevisiae 2180 by agar dilution method; how it was run: as §1
Saccharomyces cerevisiae [4] = experiment: Antifungal activity against diploid Saccharomyces cerevisiae 1a by agar dilution method; how it was run: as §1
Saccharomyces cerevisiae [5] = experiment: Antifungal activity against diploid Saccharomyces cerevisiae 29a by agar dilution method; how it was run: as §1
Saccharomyces cerevisiae [6] = experiment: Antifungal activity against haploid Saccharomyces cerevisiae Sigma 1278b by agar dilution method; how it was run: as §1
Saccharomyces cerevisiae [7] = experiment: Antifungal activity against haploid Saccharomyces cerevisiae FY4 by agar dilution method; how it was run: as §1
Saccharomyces cerevisiae [8] = experiment: Antifungal activity against haploid Saccharomyces cerevisiae 10560-6B by agar dilution method; how it was run: as §1
Saccharomyces cerevisiae [9] = experiment: Antifungal activity against haploid Saccharomyces cerevisiae YSH1170 by agar dilution method; how it was run: as §1
Saccharomyces cerevisiae [10] = experiment: Antifungal activity against haploid Saccharomyces cerevisiae YSH1171 by agar dilution method; how it was run: as §1
Ogataea angusta [11] = experiment: Antifungal activity against Hansenula polymorpha WT1 with ade1 ura3 genotype by agar dilution method
How it was run: (§2)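 H. polymorpha strains were tested by agar dilution on rich YPD agar at 37 °C. Compound stocks in 96% EtOH were mixed into the medium to give […]. Cells were suspended in water, serially diluted to 10^9, 10^7, 10^5 and 10^3 cells/ml, and applied to the agar with a metal replicator. MIC was read from growth.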

Ogataea angusta [12] = experiment: Antifungal activity against Hansenula polymorpha WT2 with ade1 met6 genotype by agar dilution method; how it was run: as §2
Ogataea angusta [13] = experiment: Antifungal activity against Hansenula polymorpha CD1 with ade1 leu2 cds1 genotype by agar dilution method; how it was run: as §2
Ogataea angusta [14] = experiment: Antifungal activity against Hansenula polymorpha CD2 with ade1 leu2 cds2 genotype by agar dilution method; how it was run: as §2
Ogataea angusta [15] = experiment: Antifungal activity against Hansenula polymorpha CD3 with ade1 leu2 cds3 genotype by agar dilution method; how it was run: as §2
Ogataea angusta [16] = experiment: Antifungal activity against Hansenula polymorpha 2a with arg1 leu2 ura3 cys1 genotype by agar dilution method; how it was run: as §2
Ogataea angusta [17] = experiment: Antifungal activity against Hansenula polymorpha 2b with arg1 ade1 leu2 genotype by agar dilution method; how it was run: as §2
Ogataea angusta [18] = experiment: Antifungal activity against Hansenula polymorpha D22 with arg1/arg1 ade1/ADE1 leu2/leu2 URA3/ura3 CYS1/cys1 genotype by agar dilution method; how it was run: as §2
Ogataea angusta [19] = experiment: Antifungal activity against Hansenula polymorpha M2 with met2 genotype by agar dilution method; how it was run: as §2
Ogataea angusta [20] = experiment: Antifungal activity against Hansenula polymorpha MC1 with met2 cys1 genotype by agar dilution method; how it was run: as §2
Ogataea angusta [21] = experiment: Antifungal activity against Hansenula polymorpha AS1 with arg1 gsh2delta genotype by agar dilution method; how it was run: as §2
Ogataea angusta [22] = experiment: Antifungal activity against Hansenula polymorpha M4 with met4 genotype by agar dilution method; how it was run: as §2
Ogataea angusta [23] = experiment: Antifungal activity against Hansenula polymorpha AU05 with ade3 ura3 genotype by agar dilution method; how it was run: as §2
Ogataea angusta [24] = experiment: Antifungal activity against Hansenula polymorpha R3 with rgh3 genotype by agar dilution method; how it was run: as §2
Ogataea angusta [25] = experiment: Antifungal activity against Hansenula polymorpha CRD2 with leu2 CDR2 genotype by agar dilution method; how it was run: as §2
Kluyveromyces lactis [26] = experiment: Antifungal activity against Kluyveromyces lactis 2-18B with MATalpha metA1 ura3 leu2 genotype by agar dilution method; how it was run: as §1
Kluyveromyces lactis [27] = experiment: Antifungal activity against Kluyveromyces lactis 1-6A with MATalpha uraA lys arg genotype by agar dilution method; how it was run: as §1
Kluyveromyces lactis [28] = experiment: Antifungal activity against Kluyveromyces lactis 2-19B with MATalpha ura lys arg genotype by agar dilution method; how it was run: as §1

Measured: MIC

COc1ccc(/C=C/C(=O)c2ccc(Cl)cc2)cc1
> 40 µg/mL: Saccharomyces cerevisiae [1] | Saccharomyces cerevisiae [2] | Saccharomyces cerevisiae [3] | Saccharomyces cerevisiae [4] | Saccharomyces cerevisiae [5] | Saccharomyces cerevisiae [6] | Saccharomyces cerevisiae [7] | Saccharomyces cerevisiae [8] | Saccharomyces cerevisiae [9] | Saccharomyces cerevisiae [10] | Ogataea angusta [11] | Ogataea angusta [12] | Ogataea angusta [13] | Ogataea angusta [14] | Ogataea angusta [15] | Ogataea angusta [16] | Ogataea angusta [17] | Ogataea angusta [18] | Ogataea angusta [19] | Ogataea angusta [20] | Ogataea angusta [21] | Ogataea angusta [22] | Ogataea angusta [23] | Ogataea angusta [24] | Ogataea angusta [25] | Kluyveromyces lactis [26] | Kluyveromyces lactis [27] | Kluyveromyces lactis [28]

O=C(/C=C/C=C/c1ccccc1)c1ccc(Cl)cc1
> 40 µg/mL: Saccharomyces cerevisiae [1] | Saccharomyces cerevisiae [2] | Saccharomyces cerevisiae [3] | Saccharomyces cerevisiae [4] | Saccharomyces cerevisiae [5] | Saccharomyces cerevisiae [6] | Saccharomyces cerevisiae [7] | Saccharomyces cerevisiae [8] | Saccharomyces cerevisiae [9] | Saccharomyces cerevisiae [10] | Ogataea angusta [11] | Ogataea angusta [12] | Ogataea angusta [13] | Ogataea angusta [14] | Ogataea angusta [15] | Ogataea angusta [16] | Ogataea angusta [17] | Ogataea angusta [18] | Ogataea angusta [19] | Ogataea angusta [20] | Ogataea angusta [21] | Ogataea angusta [22] | Ogataea angusta [23] | Ogataea angusta [24] | Ogataea angusta [25] | Kluyveromyces lactis [26] | Kluyveromyces lactis [27] | Kluyveromyces lactis [28]

O=C(/C=C/c1ccc(Cl)cc1)c1ccc(Cl)cc1 [4',4-DICHLOROCHALCONE]
> 40 µg/mL: Saccharomyces cerevisiae [1] | Saccharomyces cerevisiae [2] | Saccharomyces cerevisiae [3] | Saccharomyces cerevisiae [4] | Saccharomyces cerevisiae [5] | Saccharomyces cerevisiae [6] | Saccharomyces cerevisiae [7] | Saccharomyces cerevisiae [8] | Saccharomyces cerevisiae [9] | Saccharomyces cerevisiae [10] | Ogataea angusta [11] | Ogataea angusta [12] | Ogataea angusta [13] | Ogataea angusta [14] | Ogataea angusta [15] | Ogataea angusta [16] | Ogataea angusta [17] | Ogataea angusta [18] | Ogataea angusta [19] | Ogataea angusta [20] | Ogataea angusta [21] | Ogataea angusta [22] | Ogataea angusta [23] | Ogataea angusta [24] | Ogataea angusta [25] | Kluyveromyces lactis [26] | Kluyveromyces lactis [27] | Kluyveromyces lactis [28]

COc1cc(/C=C/C(=O)c2ccc(Cl)cc2)cc(OC)c1O
> 40 µg/mL: Saccharomyces cerevisiae [1] | Saccharomyces cerevisiae [2] | Saccharomyces cerevisiae [3] | Saccharomyces cerevisiae [4] | Saccharomyces cerevisiae [5] | Saccharomyces cerevisiae [6] | Saccharomyces cerevisiae [7] | Saccharomyces cerevisiae [8] | Saccharomyces cerevisiae [9] | Saccharomyces cerevisiae [10] | Ogataea angusta [11] | Ogataea angusta [12] | Ogataea angusta [13] | Ogataea angusta [14] | Ogataea angusta [15] | Ogataea angusta [16] | Ogataea angusta [17] | Ogataea angusta [18] | Ogataea angusta [19] | Ogataea angusta [20] | Ogataea angusta [21] | Ogataea angusta [22] | Ogataea angusta [23] | Ogataea angusta [24] | Ogataea angusta [25] | Kluyveromyces lactis [26] | Kluyveromyces lactis [27] | Kluyveromyces lactis [28]

O=C(/C=C/c1ccc(O)c(O)c1)c1ccc(Cl)cc1
> 40 µg/mL: Saccharomyces cerevisiae [1] | Saccharomyces cerevisiae [2] | Saccharomyces cerevisiae [3] | Saccharomyces cerevisiae [4] | Saccharomyces cerevisiae [5] | Saccharomyces cerevisiae [6] | Saccharomyces cerevisiae [7] | Saccharomyces cerevisiae [8] | Saccharomyces cerevisiae [9] | Saccharomyces cerevisiae [10] | Ogataea angusta [11] | Ogataea angusta [12] | Ogataea angusta [13] | Ogataea angusta [14] | Ogataea angusta [15] | Ogataea angusta [16] | Ogataea angusta [17] | Ogataea angusta [18] | Ogataea angusta [19] | Ogataea angusta [20] | Ogataea angusta [21] | Ogataea angusta [22] | Ogataea angusta [23] | Ogataea angusta [24] | Ogataea angusta [25] | Kluyveromyces lactis [26] | Kluyveromyces lactis [27] | Kluyveromyces lactis [28]

COc1cc(/C=C/C(=O)c2ccc(Cl)cc2)ccc1O
> 40 µg/mL: Saccharomyces cerevisiae [1] | Saccharomyces cerevisiae [2] | Saccharomyces cerevisiae [3] | Saccharomyces cerevisiae [4] | Saccharomyces cerevisiae [5] | Saccharomyces cerevisiae [6] | Saccharomyces cerevisiae [7] | Saccharomyces cerevisiae [8] | Saccharomyces cerevisiae [9] | Saccharomyces cerevisiae [10] | Ogataea angusta [11] | Ogataea angusta [12] | Ogataea angusta [13] | Ogataea angusta [14] | Ogataea angusta [15] | Ogataea angusta [16] | Ogataea angusta [17] | Ogataea angusta [18] | Ogataea angusta [19] | Ogataea angusta [20] | Ogataea angusta [21] | Ogataea angusta [22] | Ogataea angusta [23] | Ogataea angusta [24] | Ogataea angusta [25] | Kluyveromyces lactis [26] | Kluyveromyces lactis [27] | Kluyveromyces lactis [28]

N#Cc1ccc(/C=C/C(=O)c2ccc(Cl)cc2)cc1
> 40 µg/mL: Saccharomyces cerevisiae [1] | Saccharomyces cerevisiae [2] | Saccharomyces cerevisiae [3] | Saccharomyces cerevisiae [4] | Saccharomyces cerevisiae [5] | Saccharomyces cerevisiae [6] | Saccharomyces cerevisiae [7] | Saccharomyces cerevisiae [8] | Saccharomyces cerevisiae [9] | Saccharomyces cerevisiae [10] | Ogataea angusta [11] | Ogataea angusta [12] | Ogataea angusta [13] | Ogataea angusta [14] | Ogataea angusta [15] | Ogataea angusta [16] | Ogataea angusta [17] | Ogataea angusta [18] | Ogataea angusta [19] | Ogataea angusta [20] | Ogataea angusta [21] | Ogataea angusta [22] | Ogataea angusta [23] | Ogataea angusta [24] | Ogataea angusta [25] | Kluyveromyces lactis [26] | Kluyveromyces lactis [27] | Kluyveromyces lactis [28]

Cc1ccc(/C=C/C(=O)c2ccc(Cl)cc2)cc1
> 40 µg/mL: Saccharomyces cerevisiae [1] | Saccharomyces cerevisiae [2] | Saccharomyces cerevisiae [3] | Saccharomyces cerevisiae [4] | Saccharomyces cerevisiae [5] | Saccharomyces cerevisiae [6] | Saccharomyces cerevisiae [7] | Saccharomyces cerevisiae [8] | Saccharomyces cerevisiae [9] | Saccharomyces cerevisiae [10] | Ogataea angusta [11] | Ogataea angusta [12] | Ogataea angusta [13] | Ogataea angusta [14] | Ogataea angusta [15] | Ogataea angusta [16] | Ogataea angusta [17] | Ogataea angusta [18] | Ogataea angusta [19] | Ogataea angusta [20] | Ogataea angusta [21] | Ogataea angusta [22] | Ogataea angusta [23] | Ogataea angusta [24] | Ogataea angusta [25] | Kluyveromyces lactis [26] | Kluyveromyces lactis [27] | Kluyveromyces lactis [28]

O=C(/C=C/c1ccc(O)c(O)c1)c1ccccc1
> 40 µg/mL: Saccharomyces cerevisiae [1] | Saccharomyces cerevisiae [2] | Saccharomyces cerevisiae [3] | Saccharomyces cerevisiae [4] | Saccharomyces cerevisiae [5] | Saccharomyces cerevisiae [6] | Saccharomyces cerevisiae [7] | Saccharomyces cerevisiae [8] | Saccharomyces cerevisiae [9] | Saccharomyces cerevisiae [10] | Ogataea angusta [11] | Ogataea angusta [12] | Ogataea angusta [13] | Ogataea angusta [14] | Ogataea angusta [15] | Ogataea angusta [16] | Ogataea angusta [17] | Ogataea angusta [18] | Ogataea angusta [19] | Ogataea angusta [20] | Ogataea angusta [21] | Ogataea angusta [22] | Ogataea angusta [23] | Ogataea angusta [24] | Ogataea angusta [25] | Kluyveromyces lactis [26] | Kluyveromyces lactis [27] | Kluyveromyces lactis [28]

COc1cccc(/C=C/C(=O)c2ccc(Cl)cc2)c1
> 40 µg/mL: Saccharomyces cerevisiae [1] | Saccharomyces cerevisiae [2] | Saccharomyces cerevisiae [3] | Saccharomyces cerevisiae [4] | Saccharomyces cerevisiae [5] | Saccharomyces cerevisiae [6] | Saccharomyces cerevisiae [7] | Saccharomyces cerevisiae [8] | Saccharomyces cerevisiae [9] | Saccharomyces cerevisiae [10] | Ogataea angusta [11] | Ogataea angusta [12] | Ogataea angusta [13] | Ogataea angusta [14] | Ogataea angusta [15] | Ogataea angusta [16] | Ogataea angusta [17] | Ogataea angusta [18] | Ogataea angusta [19] | Ogataea angusta [20] | Ogataea angusta [21] | Ogataea angusta [22] | Ogataea angusta [23] | Ogataea angusta [24] | Ogataea angusta [25] | Kluyveromyces lactis [26] | Kluyveromyces lactis [27] | Kluyveromyces lactis [28]

O=C(/C=C/c1ccc(O)cc1)c1ccccc1 [4-HYDROXYCHALCONE]
> 40 µg/mL: Saccharomyces cerevisiae [1] | Saccharomyces cerevisiae [2] | Saccharomyces cerevisiae [3] | Saccharomyces cerevisiae [4] | Saccharomyces cerevisiae [5] | Saccharomyces cerevisiae [6] | Saccharomyces cerevisiae [7] | Saccharomyces cerevisiae [8] | Saccharomyces cerevisiae [9] | Saccharomyces cerevisiae [10] | Ogataea angusta [11] | Ogataea angusta [12] | Ogataea angusta [13] | Ogataea angusta [14] | Ogataea angusta [15] | Ogataea angusta [16] | Ogataea angusta [17] | Ogataea angusta [18] | Ogataea angusta [19] | Ogataea angusta [20] | Ogataea angusta [21] | Ogataea angusta [22] | Ogataea angusta [23] | Ogataea angusta [24] | Ogataea angusta [25] | Kluyveromyces lactis [26] | Kluyveromyces lactis [27] | Kluyveromyces lactis [28]
